Measured values from ChEMBL document CHEMBL1926621, “New potent 5-HT(2A) receptor ligands containing an N'-cyanopicolinamidine nucleus: Synthesis and in vitro pharmacological evaluation” (Eur J Med Chem, 2012).
pIC50, pKi: −log10 of the molar value.

Experiments:
[1] = target: T1, 5-hydroxytryptamine receptor 1A (Rattus norvegicus, UniProt P19327); test: Displacement of [3H]-8-OH-DPAT from Sprague-Dawley rat brain cortex serotonin 5-HT1A receptor after 30 mins by liquid scintillation counting; settings: for pKi: read-out: Ki
T1 sequence (P19327 whole entry): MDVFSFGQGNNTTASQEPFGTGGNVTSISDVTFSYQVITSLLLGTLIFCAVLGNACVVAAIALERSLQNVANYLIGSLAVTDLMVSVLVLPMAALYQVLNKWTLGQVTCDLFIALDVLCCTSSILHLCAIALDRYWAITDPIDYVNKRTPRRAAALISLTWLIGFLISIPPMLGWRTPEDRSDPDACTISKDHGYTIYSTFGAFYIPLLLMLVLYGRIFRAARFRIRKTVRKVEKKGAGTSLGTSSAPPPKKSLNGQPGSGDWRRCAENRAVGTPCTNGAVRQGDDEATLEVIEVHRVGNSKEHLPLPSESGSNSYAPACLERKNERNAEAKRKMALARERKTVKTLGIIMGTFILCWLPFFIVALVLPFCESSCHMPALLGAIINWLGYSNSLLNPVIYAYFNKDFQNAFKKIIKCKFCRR
Outline: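 Male Sprague-Dawley rat (180-220 g) cerebral cortex homogenized in 50 mM Tris-HCl pH 7.7, spun 50,000 g. [3H]-8-OH-DPAT 0.1 nM final, 30 min at 37 °C, GF/B filtration. Test compounds in ethanol or 5% DMSO, six concentrations in triplicate. IC50 by curve fitting, Ki by Cheng-Prusoff using Scatchard-derived KD.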

[2] = target: 5-hydroxytryptamine receptor 2A (Rattus norvegicus, UniProt P14842); test: Displacement of [3H]ketanserin from Sprague-Dawley rat brain cortex serotonin 5-HT2A receptor after 15 mins by liquid scintillation counting; settings: for pKi: read-out: Ki
Chain of 5-hydroxytryptamine receptor 2A (P14842 whole entry): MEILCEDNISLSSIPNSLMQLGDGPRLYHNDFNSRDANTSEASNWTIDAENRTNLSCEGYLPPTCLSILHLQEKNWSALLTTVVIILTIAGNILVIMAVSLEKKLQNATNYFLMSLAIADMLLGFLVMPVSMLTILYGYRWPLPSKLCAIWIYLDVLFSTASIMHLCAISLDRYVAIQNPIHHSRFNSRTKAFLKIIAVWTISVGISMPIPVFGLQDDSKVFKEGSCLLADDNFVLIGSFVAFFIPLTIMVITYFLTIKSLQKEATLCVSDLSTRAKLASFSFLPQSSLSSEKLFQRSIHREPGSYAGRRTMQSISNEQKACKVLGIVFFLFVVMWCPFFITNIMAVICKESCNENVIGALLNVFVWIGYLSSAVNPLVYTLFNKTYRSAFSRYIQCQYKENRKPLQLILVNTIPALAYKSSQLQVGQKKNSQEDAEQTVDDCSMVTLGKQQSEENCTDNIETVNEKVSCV
Outline: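 Male Sprague-Dawley rat frontal cortex membranes in 50 mM Tris-HCl, 0.5 mM EDTA, 10 mM MgCl2 pH 7.4, with 0.1% ascorbate and pargyline. 0.4 nM [3H]ketanserin, 5 mg wet tissue, 15 min at 37 °C. Filtered on PEI-soaked glass fibre. Six compound concentrations in triplicate. IC50 converted to Ki by Cheng-Prusoff.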

[3] = target: T2, 5-hydroxytryptamine receptor 2C (Rattus norvegicus, UniProt P08909); test: Displacement of [3H]mesulergine from Sprague-Dawley rat brain cortex serotonin 5-HT2C receptor after 15 mins by liquid scintillation counting in presence of 5-HT2A blocker, spiperone; settings: for pKi: read-out: Ki
T2 sequence (P08909 whole entry): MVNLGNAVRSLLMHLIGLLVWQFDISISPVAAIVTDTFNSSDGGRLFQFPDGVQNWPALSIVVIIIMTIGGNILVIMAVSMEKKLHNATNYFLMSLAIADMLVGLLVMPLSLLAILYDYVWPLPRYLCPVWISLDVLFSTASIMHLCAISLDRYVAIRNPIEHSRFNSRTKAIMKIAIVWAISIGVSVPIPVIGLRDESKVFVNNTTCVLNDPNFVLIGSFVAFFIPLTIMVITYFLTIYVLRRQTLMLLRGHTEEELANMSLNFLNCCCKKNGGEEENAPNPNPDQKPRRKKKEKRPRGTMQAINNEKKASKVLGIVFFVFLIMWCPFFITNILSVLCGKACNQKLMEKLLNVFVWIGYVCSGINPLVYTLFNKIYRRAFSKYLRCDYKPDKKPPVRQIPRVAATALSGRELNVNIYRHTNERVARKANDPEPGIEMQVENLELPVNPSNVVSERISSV
Outline: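 Male Sprague-Dawley rat frontal cortex membranes (Tris-HCl/EDTA/MgCl2 pH 7.4, ascorbate, pargyline). 100 nM spiperone in all tubes to block 5-HT2A sites. Mianserin defined nonspecific binding. 15 min at 37 °C, PEI-soaked glass fibre filtration. Six compound concentrations in triplicate. Ki by Cheng-Prusoff.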

D(1A) dopamine receptor = D(1A) dopamine receptor (Rattus norvegicus, UniProt P18901); test: Displacement of [3H]SCH-23390 from rat corpora striatum dopamine D1 receptor after 15 mins by liquid scintillation counting; settings: for pKi: read-out: Ki
Chain of D(1A) dopamine receptor (P18901 whole entry): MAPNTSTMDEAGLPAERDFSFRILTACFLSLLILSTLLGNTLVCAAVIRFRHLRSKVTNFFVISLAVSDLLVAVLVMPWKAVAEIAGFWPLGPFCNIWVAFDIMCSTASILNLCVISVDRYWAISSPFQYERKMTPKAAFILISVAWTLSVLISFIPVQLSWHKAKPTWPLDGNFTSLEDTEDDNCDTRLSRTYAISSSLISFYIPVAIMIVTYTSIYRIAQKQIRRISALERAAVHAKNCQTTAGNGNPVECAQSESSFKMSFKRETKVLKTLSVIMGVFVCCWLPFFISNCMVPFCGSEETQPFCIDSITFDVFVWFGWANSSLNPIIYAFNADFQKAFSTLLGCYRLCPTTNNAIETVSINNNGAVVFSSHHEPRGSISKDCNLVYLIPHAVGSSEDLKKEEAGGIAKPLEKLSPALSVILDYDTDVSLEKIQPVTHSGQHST
Outline: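 Rat corpora striata homogenized in 50 mM Tris-HCl pH 7.7, spun twice at 50,000 g. Resuspended in Tris-HCl with NaCl, KCl, CaCl2, MgCl2, ascorbic acid and pargyline. 0.4 nM [3H]SCH-23390 final, 3 mg fresh tissue, 15 min at 37 °C. Nonspecific binding with piflutixol. Ki by Cheng-Prusoff from triplicate six-point curves.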

D(2) dopamine receptor = D(2) dopamine receptor (Rattus norvegicus, UniProt P61169); test: Displacement of [3H]spiperone from rat corpora striatum dopamine D2 receptor after 15 mins by liquid scintillation counting; settings: for pKi: read-out: Ki
Chain of D(2) dopamine receptor (P61169 whole entry): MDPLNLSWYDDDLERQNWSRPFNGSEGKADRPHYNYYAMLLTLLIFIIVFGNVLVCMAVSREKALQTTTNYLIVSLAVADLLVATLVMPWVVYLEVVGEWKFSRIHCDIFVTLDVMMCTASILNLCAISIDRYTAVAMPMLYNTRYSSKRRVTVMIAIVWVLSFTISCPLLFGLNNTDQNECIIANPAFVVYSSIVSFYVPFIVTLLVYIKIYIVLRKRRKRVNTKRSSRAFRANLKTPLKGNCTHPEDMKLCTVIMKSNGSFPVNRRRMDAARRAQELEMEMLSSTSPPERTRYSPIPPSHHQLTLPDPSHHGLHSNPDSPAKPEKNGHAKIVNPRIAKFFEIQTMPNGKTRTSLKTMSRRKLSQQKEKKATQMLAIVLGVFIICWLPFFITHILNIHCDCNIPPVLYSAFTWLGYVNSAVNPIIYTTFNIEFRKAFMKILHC
Outline: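 Corpora striata membranes in Tris-HCl buffer containing NaCl, KCl, CaCl2, MgCl2, ascorbic acid and pargyline. [3H]spiperone 0.4 nM final, 3 mg fresh tissue, incubated 15 min at 37 °C. GF/B filtration, scintillation counting. Six concentrations in triplicate. IC50 converted to Ki via Cheng-Prusoff.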

[4] = target: T3, Adrenergic receptor alpha-1 (Rattus norvegicus, UniProt P15823+P23944+P43140); test: Displacement of [3H]prazosin from rat brain cortex adrenergic alpha1 receptor after 30 mins by liquid scintillation counting
T3 sequence (P15823 whole entry): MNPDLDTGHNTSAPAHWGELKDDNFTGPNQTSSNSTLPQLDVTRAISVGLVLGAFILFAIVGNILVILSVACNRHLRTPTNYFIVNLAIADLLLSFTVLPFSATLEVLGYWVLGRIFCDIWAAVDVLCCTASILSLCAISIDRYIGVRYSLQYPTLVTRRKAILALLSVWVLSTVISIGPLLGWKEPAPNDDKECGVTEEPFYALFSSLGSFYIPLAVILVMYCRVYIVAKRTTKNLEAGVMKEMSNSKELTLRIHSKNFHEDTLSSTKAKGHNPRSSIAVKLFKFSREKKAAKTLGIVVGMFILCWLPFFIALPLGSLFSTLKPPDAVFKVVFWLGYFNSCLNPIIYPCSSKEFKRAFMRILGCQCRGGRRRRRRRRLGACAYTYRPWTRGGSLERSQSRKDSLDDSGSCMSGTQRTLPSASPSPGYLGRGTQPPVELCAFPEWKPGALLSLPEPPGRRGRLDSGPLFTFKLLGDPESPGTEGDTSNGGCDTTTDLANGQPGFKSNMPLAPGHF
T3 sequence (P23944 whole entry): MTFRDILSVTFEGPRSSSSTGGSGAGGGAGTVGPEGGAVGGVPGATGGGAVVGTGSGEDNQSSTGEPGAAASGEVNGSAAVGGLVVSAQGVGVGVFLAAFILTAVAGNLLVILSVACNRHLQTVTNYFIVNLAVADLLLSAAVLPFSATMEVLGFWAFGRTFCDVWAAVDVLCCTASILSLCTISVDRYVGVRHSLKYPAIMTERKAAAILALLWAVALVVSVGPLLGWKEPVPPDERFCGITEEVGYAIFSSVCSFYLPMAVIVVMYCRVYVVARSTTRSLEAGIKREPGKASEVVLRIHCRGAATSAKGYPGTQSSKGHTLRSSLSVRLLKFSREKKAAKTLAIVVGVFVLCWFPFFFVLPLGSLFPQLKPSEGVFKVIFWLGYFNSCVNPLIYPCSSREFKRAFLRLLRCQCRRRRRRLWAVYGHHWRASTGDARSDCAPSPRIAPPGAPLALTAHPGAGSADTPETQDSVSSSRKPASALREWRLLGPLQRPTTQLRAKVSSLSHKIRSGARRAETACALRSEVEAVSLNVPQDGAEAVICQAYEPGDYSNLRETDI
T3 sequence (P43140 whole entry): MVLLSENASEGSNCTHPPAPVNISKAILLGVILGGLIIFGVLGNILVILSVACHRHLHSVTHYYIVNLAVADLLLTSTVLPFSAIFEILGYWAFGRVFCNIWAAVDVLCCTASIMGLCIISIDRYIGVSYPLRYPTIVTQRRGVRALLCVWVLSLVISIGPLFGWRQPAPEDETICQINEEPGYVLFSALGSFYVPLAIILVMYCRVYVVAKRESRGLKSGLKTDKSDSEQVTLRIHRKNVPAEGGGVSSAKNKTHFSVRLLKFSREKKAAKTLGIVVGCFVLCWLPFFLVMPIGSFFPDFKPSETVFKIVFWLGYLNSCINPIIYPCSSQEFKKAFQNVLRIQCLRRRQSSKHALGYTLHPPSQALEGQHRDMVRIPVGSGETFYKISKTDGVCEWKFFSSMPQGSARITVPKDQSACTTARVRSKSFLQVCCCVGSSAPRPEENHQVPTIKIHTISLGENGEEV
Outline: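 Brain cortex homogenized in 50 mM Tris-HCl pH 7.2, spun twice at 50,000 g, resuspended in Tris-HCl pH 7.4. 0.4 nM [3H]prazosin final, 10 mg fresh tissue, 30 min at 25 °C. Nonspecific binding with phentolamine. GF/B filtration. Ki by Cheng-Prusoff from six-point triplicate curves.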

[5] = target: T4, Adrenergic receptor alpha-2 (Rattus norvegicus, UniProt P22086+P19328+P22909); test: Displacement of [3H]yohimbine from rat brain cortex adrenergic alpha2 receptor after 30 mins by liquid scintillation counting
T4 sequence (P22086 whole entry): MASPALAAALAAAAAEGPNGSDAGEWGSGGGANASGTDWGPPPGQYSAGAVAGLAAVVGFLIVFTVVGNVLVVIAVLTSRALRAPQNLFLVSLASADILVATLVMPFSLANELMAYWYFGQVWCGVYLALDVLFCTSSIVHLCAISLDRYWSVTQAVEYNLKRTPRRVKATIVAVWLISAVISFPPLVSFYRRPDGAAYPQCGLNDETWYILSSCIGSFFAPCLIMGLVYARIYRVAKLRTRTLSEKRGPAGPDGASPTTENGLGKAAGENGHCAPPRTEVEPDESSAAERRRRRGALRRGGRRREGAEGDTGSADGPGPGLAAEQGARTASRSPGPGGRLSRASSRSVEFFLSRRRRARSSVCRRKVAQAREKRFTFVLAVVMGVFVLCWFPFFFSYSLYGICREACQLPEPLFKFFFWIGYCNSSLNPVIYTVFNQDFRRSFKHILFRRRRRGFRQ
T4 sequence (P19328 whole entry): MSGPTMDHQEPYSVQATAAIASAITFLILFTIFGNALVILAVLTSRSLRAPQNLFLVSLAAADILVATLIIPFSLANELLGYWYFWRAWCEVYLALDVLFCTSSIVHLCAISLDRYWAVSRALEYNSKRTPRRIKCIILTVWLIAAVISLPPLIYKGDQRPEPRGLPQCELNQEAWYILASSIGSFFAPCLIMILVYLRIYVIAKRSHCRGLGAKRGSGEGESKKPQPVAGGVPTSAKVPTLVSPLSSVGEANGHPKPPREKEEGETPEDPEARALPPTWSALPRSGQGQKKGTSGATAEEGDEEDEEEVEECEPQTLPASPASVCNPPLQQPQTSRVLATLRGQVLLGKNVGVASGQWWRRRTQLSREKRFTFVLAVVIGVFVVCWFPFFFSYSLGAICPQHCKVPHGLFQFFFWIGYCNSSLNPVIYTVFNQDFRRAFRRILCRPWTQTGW
T4 sequence (P22909 whole entry): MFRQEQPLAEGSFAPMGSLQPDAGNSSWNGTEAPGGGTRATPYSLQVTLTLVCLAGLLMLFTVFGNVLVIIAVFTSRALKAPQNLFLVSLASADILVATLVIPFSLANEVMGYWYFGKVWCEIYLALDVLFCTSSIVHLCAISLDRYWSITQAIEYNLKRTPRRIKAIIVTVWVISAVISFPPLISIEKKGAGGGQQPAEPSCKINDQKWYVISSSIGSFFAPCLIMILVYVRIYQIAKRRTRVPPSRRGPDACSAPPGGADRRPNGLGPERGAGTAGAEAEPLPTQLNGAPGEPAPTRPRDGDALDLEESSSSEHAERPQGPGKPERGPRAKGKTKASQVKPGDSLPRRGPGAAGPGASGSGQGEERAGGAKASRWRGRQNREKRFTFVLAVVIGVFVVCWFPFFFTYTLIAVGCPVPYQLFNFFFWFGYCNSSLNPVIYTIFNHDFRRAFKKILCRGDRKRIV
Outline: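 Cortex homogenized in 5 mM Tris-HCl, 5 mM EDTA pH 7.3, spun three times at 50,000 g, resuspended in 50 mM Tris-HCl, 0.5 mM EDTA pH 7.5. [3H]yohimbine 1 nM final, 10 mg fresh tissue, 30 min at 25 °C. Phentolamine defined nonspecific binding. Ki by Cheng-Prusoff.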

Structure (SMILES): CCOCCN1CCN(CCCN/C(=N\C#N)c2ccccn2)CC1
- Ki [1]: Not Active
- Ki [2]: Not Active
- pKi [3]: 6.22

Structure (SMILES): COc1ccc(N2CCN(CCCN/C(=N\C#N)c3ccccn3)CC2)cc1
- pKi (D(1A) dopamine receptor): < 5.00
- pKi [1]: 10.07
- pKi [2]: < 5.00
- pKi (D(2) dopamine receptor): < 5.00
- Ki [4]: > 10000 nM
- Ki [3]: Not Active

Structure (SMILES): COCCN1CCN(CCCN/C(=N\C#N)c2ccccn2)CC1
- Ki [1]: Not Active
- Ki [2]: Not Active
- pKi [3]: 6.41

Structure (SMILES): N#C/N=C(\NCCCN1CCN(c2ccccc2C#N)CC1)c1ccccn1
- pKi [1]: < 5.00
- pKi [2]: 6.04
- pKi [3]: 7.54

Structure (SMILES): C=CCN1CCN(CCCN/C(=N\C#N)c2ccccn2)CC1
- Ki [1]: Not Active
- Ki [2]: Not Active
- pKi [3]: < 5.00

Structure (SMILES): N#C/N=C(\NCCCN1CCN(C(=O)c2ccco2)CC1)c1ccccn1
- Ki (D(1A) dopamine receptor): Not Active
- pKi [1]: < 5.00
- pKi [2]: 7.67
- Ki [5]: > 10000 nM
- Ki (D(2) dopamine receptor): Not Active
- Ki [3]: Not Active

Structure (SMILES): N#C/N=C(\NCCCN1CCN(c2ccccc2Cl)CC1)c1ccccn1
- pKi [1]: 6.77
- pKi [2]: 7.57
- Ki [3]: Not Active

Structure (SMILES): N#CNC(=NCCCN1CCN(c2cccc(Cl)c2)CC1)c1ccccn1
- pKi (D(1A) dopamine receptor): < 5.00
- pKi [1]: 8.18
- pIC50 [2]: 12.60
- pKi [2]: 12.73
- pKi (D(2) dopamine receptor): < 5.00
- pKi [3]: 8.48
